Test results reported in ChEMBL document CHEMBL4316601, “Esterase-Sensitive and pH-Controlled Carbon Monoxide Prodrugs for Treating Systemic Inflammation” (J Med Chem, 2019).
Each block holds one compound with its values, some of them ahead of it. Activity calls are given as the source filed them. No cut-off for these calls is given here.

How the values were obtained:
Liver carboxylesterase [1] = target: T1, Liver carboxylesterase (Sus scrofa, UniProt Q29550); test: Drug metabolism in PBS buffer assessed as porcine liver esterase-mediated (1S,4S)-1,4-Dimethyl-7-oxo-5,6-diphenyl-3-(phenylsulfonyl)bicyclo[2.2.1]hept-5-ene-2-carbaldehyde formation at pH 7 at 20 uM after 36 hrs by HPLC analysis; conditions: pig, pH 7, 36 h
T1 sequence (Q29550 whole entry): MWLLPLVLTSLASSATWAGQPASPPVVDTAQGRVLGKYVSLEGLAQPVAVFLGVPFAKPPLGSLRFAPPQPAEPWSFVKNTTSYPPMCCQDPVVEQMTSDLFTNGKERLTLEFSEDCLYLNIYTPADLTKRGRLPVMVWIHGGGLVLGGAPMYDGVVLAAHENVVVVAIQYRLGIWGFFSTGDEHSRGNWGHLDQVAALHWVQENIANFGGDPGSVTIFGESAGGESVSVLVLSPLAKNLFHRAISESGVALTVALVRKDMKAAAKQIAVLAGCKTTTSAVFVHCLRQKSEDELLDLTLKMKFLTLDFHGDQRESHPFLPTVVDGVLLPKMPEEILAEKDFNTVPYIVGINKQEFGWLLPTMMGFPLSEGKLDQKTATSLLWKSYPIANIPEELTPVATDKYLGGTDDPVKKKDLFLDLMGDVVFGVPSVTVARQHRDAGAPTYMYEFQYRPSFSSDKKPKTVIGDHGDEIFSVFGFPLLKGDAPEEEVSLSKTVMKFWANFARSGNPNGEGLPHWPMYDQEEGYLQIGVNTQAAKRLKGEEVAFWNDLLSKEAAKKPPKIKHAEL

Liver carboxylesterase [2] = target: T1, Liver carboxylesterase; test: Drug metabolism in PBS buffer assessed as porcine liver esterase-mediated 3',6'-dimethyl-[1,1':2',1''-terphenyl]-4'-carbaldehyde formation at pH 7 at 20 uM after 36 hrs by HPLC analysis; conditions: pig, pH 7, 36 h
Summary of the method: (§1)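 Prodrug at a starting concentration of 20 was incubated with porcine liver esterase (3 U/mL) in PBS containing 5% DMSO at 37 °C. CO release was followed by HPLC as formation of the beta-elimination product.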

Liver carboxylesterase [3] = target: T1, Liver carboxylesterase; test: Drug metabolism in PBS buffer assessed as porcine liver esterase-mediated carbon monoxide release at pH 7 at 20 uM after 36 hrs by HPLC analysis; format: ADME; conditions: pig, isolated protein, pH 7, 36 h; summary of the method: as §1
Liver carboxylesterase [4] = target: T1, Liver carboxylesterase; test: Drug metabolism in PBS buffer assessed as porcine liver esterase-mediated (1S,4S)-1,4-Dimethyl-7-oxo-5,6-diphenyl-3-(phenylsulfonyl)bicyclo[2.2.1]hept-5-ene-2-carbaldehyde formation at pH 7 at 20 uM incubated for 48 hrs by HPLC analysis; format: ADME; conditions: pig, isolated protein, pH 7, 48 h
[5] = Drug metabolism in mouse serum assessed as esterase-mediated (1S,4S)-1,4-Dimethyl-7-oxo-5,6-diphenyl-3-(phenylsulfonyl)bicyclo[2.2.1]hept-5-ene-2-carbaldehyde metabolite formation by measuring half life by HPLC analysis; format: ADME, cell-free
Summary of the method: (§2)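 The prodrug was incubated in mouse, rat, rabbit or human serum. HPLC followed esterase-mediated hydrolysis to the bicyclic intermediate, giving a half-life, and the subsequent beta-elimination was followed for up to 20 h.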

[6] = Drug metabolism in rat serum assessed as esterase-mediated (1S,4S)-1,4-Dimethyl-7-oxo-5,6-diphenyl-3-(phenylsulfonyl)bicyclo[2.2.1]hept-5-ene-2-carbaldehyde metabolite formation by measuring half life by HPLC analysis; format: ADME, cell-free; summary of the method: as §2
[7] = Drug metabolism in rabbit serum assessed as esterase-mediated (1S,4S)-1,4-Dimethyl-7-oxo-5,6-diphenyl-3-(phenylsulfonyl)bicyclo[2.2.1]hept-5-ene-2-carbaldehyde metabolite formation by measuring half life by HPLC analysis; format: ADME, cell-free, Oryctolagus cuniculus; summary of the method: as §2
[8] = Drug metabolism in human serum assessed as esterase-mediated (1S,4S)-1,4-Dimethyl-7-oxo-5,6-diphenyl-3-(phenylsulfonyl)bicyclo[2.2.1]hept-5-ene-2-carbaldehyde metabolite formation by measuring half life by HPLC analysis; format: ADME, cell-free; summary of the method: as §2
[9] = Drug metabolism in mouse RAW264.7 cells assessed as carbon monoxide release at 50 uM after 5 hrs by COP1-based fluorescence assay; format: ADME, cell-based; conditions: raw264.7, 5 h
RAW264.7 [10] = test: Antiinflammatory activity in mouse RAW264.7 cells assessed as reduction in LPS-induced TNFalpha secretion preincubated for 4 hrs followed by LPS addition and measured after 1 hr by ELISA; format: functional, cell-based
Mus musculus [11] = test: Antiinflammatory activity in LPS-stimulated ip dosed C57BL/6 mouse assessed as inhibition of LPS-induced serum TNFalpha levels pretreated for 30 mins followed by LPS addition and measured after 6 hrs by ELISA; format: functional, organism-based
Mus musculus [12] = test: Hepatoprotective activity in LPS-stimulated ip dosed C57BL/6 mouse assessed as reduction in LPS-induced AST levels pretreated for 30 mins followed by LPS addition and measured after 6 hrs; format: functional, organism-based
Mus musculus [13] = test: Hepatoprotective activity in LPS-stimulated ip dosed C57BL/6 mouse assessed as reduction in LPS-induced ALT levels pretreated for 30 mins followed by LPS addition and measured after 6 hrs; format: functional, organism-based
Mus musculus [14] = test: Hepato-protective activity in LPS-stimulated C57BL/6 mouse assessed as reduction in LPS-induced liver injury at 10 mg/kg, ip pretreated for 30 mins followed by LPS addition and measured after 6 hrs by hematoxylin and eosin staining based assay; format: functional, organism-based
Liver carboxylesterase [15] = target: T1, Liver carboxylesterase; test: Drug metabolism in PBS buffer assessed as porcine liver esterase-mediated carbon monoxide release at pH 7 at 20 uM incubated for 48 hrs by HPLC analysis; format: ADME; conditions: pig, isolated protein, pH 7, 48 h; summary of the method: as §1
[16] = Drug metabolism in PBS buffer assessed as (1S,4S)-1,4-Dimethyl-7-oxo-5,6-diphenyl-3-(phenylsulfonyl)bicyclo[2.2.1]hept-5-ene-2-carbaldehyde formation at pH 7 at 20 uM in absence of porcine liver esterase after 6 hrs by HPLC analysis
Summary of the method: (§3)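 The prodrug was incubated without porcine liver esterase for up to 6 h, in either PBS (pH 7) or simulated gastric fluid (pH ~1). HPLC monitored hydrolysis to the acetal-cleaved bicyclic intermediate.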

[17] = Drug metabolism in pH 1 SGF assessed as (1S,4S)-1,4-Dimethyl-7-oxo-5,6-diphenyl-3-(phenylsulfonyl)bicyclo[2.2.1]hept-5-ene-2-carbaldehyde formation at 20 uM in absence of porcine liver esterase after 6 hrs by HPLC analysis; summary of the method: as §3
Liver carboxylesterase [18] = target: T1, Liver carboxylesterase; test: Drug metabolism in pH 1 SGF assessed as porcine liver esterase-mediated (1S,4S)-1,4-Dimethyl-7-oxo-5,6-diphenyl-3-(phenylsulfonyl)bicyclo[2.2.1]hept-5-ene-2-carbaldehyde formation at 20 uM after 2 mins by HPLC analysis; format: ADME; conditions: pig, isolated protein, pH 1, 2 min
Summary of the method: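 The prodrug was incubated in simulated gastric fluid (pH ~1) containing porcine liver esterase at 37 °C. HPLC tracked formation of the hydrolysed bicyclic intermediate and of the beta-elimination product for up to 7 h.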

RAW264.7 [19] = test: Cytotoxicity against mouse RAW264.7 cells assessed as reduction in cell viability at 50 uM uM incubated for 5 hrs by WST8 assay; format: cell-based; conditions: raw264.7, 5 h
RAW264.7 [20] = test: Cytotoxicity against mouse RAW264.7 cells assessed as reduction in cell viability at 200 uM by WST8 assay; format: cell-based; conditions: raw264.7, 200 µM
RAW264.7 [21] = test: Antiinflammatory activity in mouse RAW264.7 cells assessed as reduction in LPS-induced TNFalpha secretion at 12.5 to 100 uM preincubated for 4 hrs followed by LPS addition and measured after 1 hr by ELISA; format: functional, cell-based
Mus musculus [22] = test: Antiinflammatory activity in LPS-stimulated C57BL/6 mouse assessed as inhibition of LPS-induced serum TNFalpha levels at 10 mg/kg, ip pretreated for 30 mins followed by LPS addition and measured after 6 hrs by ELISA; format: functional, organism-based
Mus musculus [23] = test: Hepatoprotective activity in LPS-stimulated C57BL/6 mouse assessed as reduction in LPS-induced AST levels at 10 mg/kg, ip pretreated for 30 mins followed by LPS addition and measured after 6 hrs; format: functional, organism-based
Mus musculus [24] = test: Hepatoprotective activity in LPS-stimulated C57BL/6 mouse assessed as reduction in LPS-induced ALT levels at 10 mg/kg, ip pretreated for 30 mins followed by LPS addition and measured after 6 hrs; format: functional, organism-based
[25] = Drug metabolism in PBS buffer assessed as half life for carbon monoxide release at pH 7 by HPLC analysis
[26] = Drug metabolism in pH 7.4 PBS assessed as CO bounded myoglobin formation by measuring maximal absorption peak of deoxy-Mb incubated for 2 hrs by UV-vis absorption spectroscopy based myoglobin-CO assay
[27] = Drug metabolism in pH 7.4 PBS assessed as 3',6'-dimethyl-[1,1':2',1''-terphenyl]-4'-carbaldehyde fromation by HPLC

SMILES: Cc1cc(C=O)c(C)c(-c2ccccc2)c1-c1ccccc1
- Activity (RAW264.7 [20]): Non-Toxic
- inhibition (RAW264.7 [21]): inactive
- Activity (Mus musculus [14]): inactive
- Activity (Mus musculus [22]): inactive
- Activity (Mus musculus [23]): inactive
- Activity (Mus musculus [24]): inactive

SMILES: C[C@@]12C(=O)[C@](C)(C(c3ccccc3)=C1c1ccccc1)[C@@H](S(=O)(=O)c1ccccc1)[C@H]2C=O
- T1/2 [25]: 30 min
- Drug metabolism [26]: Metabolite detected
- Drug metabolism [27]: Metabolite detected

SMILES: C[C@@]12C(=O)[C@](C)(C(c3ccccc3)=C1c1ccccc1)[C@@H](S(=O)(=O)c1ccccc1)[C@H]2C(OC(=O)C1CC1)OC(=O)C1CC1
- Drug metabolism (Liver carboxylesterase [4]): Metabolite_Detected

The next lines start with results.

- Drug metabolism (Liver carboxylesterase [1]): Metabolite_Notdetected
- Drug metabolism (Liver carboxylesterase [2]): Metabolite_Notdetected
- Drug metabolism (Liver carboxylesterase [3]): Metabolite_Notdetected
SMILES: CC(C)(C)C(=O)OC(OC(=O)C(C)(C)C)[C@@H]1[C@H](S(=O)(=O)c2ccccc2)[C@]2(C)C(=O)[C@]1(C)C(c1ccccc1)=C2c1ccccc1

- Drug metabolism (Liver carboxylesterase [4]): Metabolite_Detected
- t1/2 [5]: 3 min
- t1/2 [6]: 10 min
- t1/2 [7]: 30 min
- t1/2 [8]: 840 min
- Drug metabolism [9]: Metabolite_Detected
- t1/2 (Liver carboxylesterase [15]): 30 to 480 min
- Drug metabolism [16]: Metabolite not detected
- Drug metabolism [17]: Metabolite not detected
- Drug metabolism (Liver carboxylesterase [18]): Metabolite_Detected
SMILES: CC(=O)OC(OC(C)=O)[C@@H]1[C@H](S(=O)(=O)c2ccccc2)[C@]2(C)C(=O)[C@]1(C)C(c1ccccc1)=C2c1ccccc1
- inhibition (RAW264.7 [10]): Dose-dependent effect
- Activity (Mus musculus [11]): Dose-dependent effect
- Activity (Mus musculus [12]): Dose-dependent effect
- Activity (Mus musculus [13]): Dose-dependent effect
- Activity (Mus musculus [14]): Active
- Activity (RAW264.7 [19]): Non-Toxic

- Drug metabolism (Liver carboxylesterase [4]): Metabolite_Detected
SMILES: CCCC(=O)OC(OC(=O)CCC)[C@@H]1[C@H](S(=O)(=O)c2ccccc2)[C@]2(C)C(=O)[C@]1(C)C(c1ccccc1)=C2c1ccccc1
